Results as given in ChEMBL document CHEMBL1139532, “Synthesis and monoamine transporter binding properties of 3alpha-(substituted phenyl)nortropane-2beta-carboxylic acid methyl esters. Norepinephrine transporter selective compounds” (J Med Chem, 2005).

Columns and labels:
[1] = biological target: T1, Sodium-dependent serotonin transporter (Rattus norvegicus, UniProt P31652); assay: Inhibition of [3H]paroxetine binding to rat cortex serotonin transporter
In short: (§1)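 Male Sprague-Dawley rat (200-250 g) brain tissue, 1.5 mg original wet weight, in 50 mM Tris, 120 mM NaCl, 5 mM KCl, pH 7.4, with 0.2 nM [3H]paroxetine and 10 test concentrations, 90 min at room temperature. 1 µM citalopram defines nonspecific binding. GF/B filtration.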

[2] = biological target: Sodium-dependent dopamine transporter (Rattus norvegicus, UniProt P23977); assay: Inhibition of [3H]WIN-35428 binding to rat striatal dopamine transporter
Sequence of Sodium-dependent dopamine transporter (P23977 whole entry): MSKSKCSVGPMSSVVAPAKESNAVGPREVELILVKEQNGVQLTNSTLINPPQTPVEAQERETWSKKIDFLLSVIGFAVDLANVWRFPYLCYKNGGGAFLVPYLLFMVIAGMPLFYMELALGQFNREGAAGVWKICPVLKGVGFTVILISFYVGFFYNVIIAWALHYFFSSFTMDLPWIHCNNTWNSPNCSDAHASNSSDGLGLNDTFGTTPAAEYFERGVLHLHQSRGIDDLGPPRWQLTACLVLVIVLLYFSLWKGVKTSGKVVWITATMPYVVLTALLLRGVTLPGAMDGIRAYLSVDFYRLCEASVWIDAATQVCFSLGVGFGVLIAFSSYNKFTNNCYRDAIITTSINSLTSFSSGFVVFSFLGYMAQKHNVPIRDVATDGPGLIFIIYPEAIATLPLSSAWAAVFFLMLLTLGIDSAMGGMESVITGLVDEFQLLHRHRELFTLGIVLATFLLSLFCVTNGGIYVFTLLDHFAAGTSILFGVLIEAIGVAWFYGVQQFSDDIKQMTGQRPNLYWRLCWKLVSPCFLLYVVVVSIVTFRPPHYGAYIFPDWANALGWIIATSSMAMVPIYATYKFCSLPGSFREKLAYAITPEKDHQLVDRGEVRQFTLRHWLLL

[3] = biological target: T2, Norepinephrine transporter (Rattus norvegicus, UniProt Q9WTR4); assay: Displacement of [3H]nisoxetine from norepinephrine transporter (NET) of rat cerebral cortex; type: tissue-based
T2 sequence (Q9WTR4 whole entry): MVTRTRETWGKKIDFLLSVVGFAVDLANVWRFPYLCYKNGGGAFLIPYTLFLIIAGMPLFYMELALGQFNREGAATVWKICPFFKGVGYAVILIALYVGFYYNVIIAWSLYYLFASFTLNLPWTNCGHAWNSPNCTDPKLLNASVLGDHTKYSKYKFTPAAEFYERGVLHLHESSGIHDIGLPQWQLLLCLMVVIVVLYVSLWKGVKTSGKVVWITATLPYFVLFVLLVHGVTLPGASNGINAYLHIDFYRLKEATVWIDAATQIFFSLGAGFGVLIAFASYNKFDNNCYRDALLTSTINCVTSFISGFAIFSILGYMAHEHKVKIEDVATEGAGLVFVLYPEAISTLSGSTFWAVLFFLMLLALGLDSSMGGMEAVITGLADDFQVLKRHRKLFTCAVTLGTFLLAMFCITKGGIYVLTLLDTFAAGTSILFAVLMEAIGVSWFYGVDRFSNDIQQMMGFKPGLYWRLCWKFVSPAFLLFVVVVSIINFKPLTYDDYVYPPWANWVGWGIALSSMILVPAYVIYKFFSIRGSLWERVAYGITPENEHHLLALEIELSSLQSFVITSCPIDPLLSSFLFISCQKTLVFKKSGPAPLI
In short: (§2)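 Male Sprague-Dawley rat (200-250 g) cerebral cortex, 8 mg per tube, in 50 mM Tris, 120 mM NaCl, 5 mM KCl, pH 7.4 at 4 °C, with [3H]nisoxetine and 10 test concentrations. 1 µM desipramine defines nonspecific binding. GF/B filtration, ice-cold washes.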

[4] = biological target: T2, Norepinephrine transporter; assay: Inhibition of [3H]nisoxetine binding to rat cerebral cortex norepinephrine transporter; type: tissue-based; in short: as §2
[5] = biological target: T1, Sodium-dependent serotonin transporter; assay: Displacement of [3H]paroxetine from serotonin transporter (5-HT) of rat cerebral cortex; type: tissue-based; in short: as §1

T1 sequence (P31652 whole entry): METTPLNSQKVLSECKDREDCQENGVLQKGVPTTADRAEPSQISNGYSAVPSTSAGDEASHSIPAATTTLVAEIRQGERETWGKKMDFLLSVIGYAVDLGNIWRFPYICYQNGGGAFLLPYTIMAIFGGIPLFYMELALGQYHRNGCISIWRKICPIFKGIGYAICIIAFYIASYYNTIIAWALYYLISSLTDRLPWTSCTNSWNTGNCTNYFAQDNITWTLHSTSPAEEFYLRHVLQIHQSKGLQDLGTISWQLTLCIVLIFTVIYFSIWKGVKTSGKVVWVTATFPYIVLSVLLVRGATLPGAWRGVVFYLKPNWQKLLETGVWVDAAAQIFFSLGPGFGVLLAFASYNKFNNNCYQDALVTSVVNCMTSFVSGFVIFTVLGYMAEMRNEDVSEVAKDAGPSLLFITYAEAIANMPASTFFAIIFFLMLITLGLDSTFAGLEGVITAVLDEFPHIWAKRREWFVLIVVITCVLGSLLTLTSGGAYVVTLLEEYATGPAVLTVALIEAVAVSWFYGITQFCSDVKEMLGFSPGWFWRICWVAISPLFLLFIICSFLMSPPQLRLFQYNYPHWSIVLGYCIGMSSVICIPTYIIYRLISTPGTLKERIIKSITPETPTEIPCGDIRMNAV

SMILES	IC50 [1]	IC50 [2]	Ki [3]	IC50 [4]	Ki [5]
COC(=O)C1C(c2ccc(F)c(C)c2)CC2CCC1N2C (centres undefined)	1160 nM	13.7 nM	74 nM	148 nM	258 nM
COC(=O)C1C(c2ccc(C)c(F)c2)CC2CCC1N2C (centres undefined)	1150 nM	7.38 nM	22.4 nM		282 nM
COC(=O)C1C2CCC(CC1c1cccc(F)c1)N2 (centres undefined)	110 nM	2.36 nM	4 nM	9.7 nM	26.8 nM
COC(=O)C1C2CCC(CC1c1ccc(F)c(C)c1)N2 (centres undefined)	69.8 nM	9.38 nM	2.12 nM	4.23 nM	17.1 nM
COC(=O)C1C2CCC(CC1c1ccc(C)c(F)c1)N2 (centres undefined)	97.4 nM	9 nM	0.43 nM	0.86 nM	23.8 nM
COC(=O)C1C2CCC(CC1c1ccc(F)c(F)c1)N2 (centres undefined)	226 nM	5.61 nM	2.6 nM	6.3 nM	55.3 nM
COC(=O)C1C2CCC(CC1c1cc(F)cc(F)c1)N2 (centres undefined)	55.8 nM	2.35 nM	2.05 nM	4.1 nM	13.7 nM
